{
  "source": "ChEMBL document CHEMBL1124396",
  "about": "“New brain perfusion imaging agents based on 99mTc-bis(aminoethanethiol) complexes: stereoisomers and biodistribution” (J Med Chem, 1989)",
  "key": {"[1]": {"tested_on": "Rattus norvegicus", "experiment": "Biodistribution in the heart of rat, 15 min after administration", "format": "ADME, organism-based", "details": "in vivo, 0.25 h", "outline": "(§1)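 Male Sprague-Dawley rats (200-300 g) under ether anesthesia were given the 99mTc complex (0.5-20 μCi in 0.2 mL saline) iv via the femoral vein. Organs were taken at 2 or 15 min. Uptake is reported as % dose/organ, found by comparing tissue radioactivity with dilutions of the injected dose.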"}, "[2]": {"tested_on": "Rattus norvegicus", "experiment": "Biodistribution in the stomach of rat, 2 min after administration", "format": "ADME, organism-based", "details": "in vivo", "outline": "as §1"}, "[3]": {"tested_on": "Rattus norvegicus", "experiment": "Biodistribution in the blood of rat, 2 min after administration", "format": "ADME, organism-based", "details": "in vivo", "outline": "as §1"}, "[4]": {"tested_on": "Rattus norvegicus", "experiment": "Biodistribution in the muscle of rat, 2 min after administration", "format": "ADME, organism-based, Muscle tissue", "details": "in vivo", "outline": "as §1"}, "[5]": {"tested_on": "Rattus norvegicus", "experiment": "Biodistribution in the blood of rat, 15 min after administration", "format": "ADME, organism-based", "details": "in vivo, 0.25 h", "outline": "as §1"}, "[6]": {"tested_on": "Rattus norvegicus", "experiment": "Biodistribution in the lungs of rat, 15 min after administration", "format": "ADME, organism-based, Lung", "details": "in vivo, 0.25 h", "outline": "as §1"}, "[7]": {"tested_on": "Rattus norvegicus", "experiment": "Biodistribution in the muscle of rat, 15 min after administration", "format": "ADME, organism-based, Muscle tissue", "details": "in vivo, 0.25 h", "outline": "as §1"}, "[8]": {"tested_on": "Rattus norvegicus", "experiment": "Biodistribution in the spleen of rat, 15 min after administration", "format": "ADME, organism-based", "details": "in vivo, 0.25 h", "outline": "as §1"}, "[9]": {"tested_on": "Rattus norvegicus", "experiment": "Biodistribution in the thyroid of rat, 2 min after administration", "format": "ADME, organism-based, Thyroid gland", "details": "in vivo", "outline": "as §1"}, "[10]": {"tested_on": "Rattus norvegicus", "experiment": "Biodistribution in the skin of rat, 15 min after administration", "format": "ADME, organism-based, Zone of skin", "details": "in vivo, 0.25 h", "outline": "as §1"}, "[11]": {"tested_on": "Rattus norvegicus", "experiment": "Biodistribution in the liver of rat, 15 min after administration", "format": "ADME, organism-based", "details": "in vivo, 0.25 h", "outline": "as §1"}, "[12]": {"tested_on": "Rattus norvegicus", "experiment": "Biodistribution in the lungs of rat, 2 min after administration", "format": "ADME, organism-based, Lung", "details": "in vivo", "outline": "as §1"}, "[13]": {"tested_on": "Rattus norvegicus", "experiment": "Biodistribution in the thyroid of rat, 15 min after administration", "format": "ADME, organism-based, Thyroid gland", "details": "in vivo, 0.25 h", "outline": "as §1"}, "[14]": {"tested_on": "Rattus norvegicus", "experiment": "Biodistribution in the brain of rat, 15 min after administration", "format": "ADME, organism-based", "details": "in vivo, 0.25 h", "outline": "as §1"}, "[15]": {"tested_on": "Rattus norvegicus", "experiment": "Biodistribution in the brain blood of rat, 2 min after administration", "format": "ADME, organism-based", "details": "in vivo", "outline": "(§2)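 Rats (male Sprague-Dawley, 200-300 g) received the 99mTc complex iv (femoral vein, ether anesthesia; 0.5-20 μCi in 0.2 mL saline) and were sampled at 2 or 15 min. % dose/organ was converted to % dose/gram using mean organ weights (brain 1.65 g, blood 18 g). Brain:blood ratio was taken from these % dose/gram values.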"}, "[16]": {"tested_on": "Rattus norvegicus", "experiment": "Biodistribution in the brain blood of rat, 15 min after administration", "format": "ADME, organism-based", "details": "in vivo, 0.25 h", "outline": "as §2"}, "[17]": {"tested_on": "Rattus norvegicus", "experiment": "Biodistribution in the kidneys of rat, 15 min after administration", "format": "ADME, organism-based, Kidney", "details": "in vivo, 0.25 h", "outline": "as §1"}, "[18]": {"tested_on": "Rattus norvegicus", "experiment": "Biodistribution in the stomach of rat, 15 min after administration", "format": "ADME, organism-based", "details": "in vivo, 0.25 h", "outline": "as §1"}, "[19]": {"tested_on": "Rattus norvegicus", "experiment": "Biodistribution in the heart of rat, 2 min after administration", "format": "ADME, organism-based", "details": "in vivo", "outline": "as §1"}, "[20]": {"tested_on": "Rattus norvegicus", "experiment": "Biodistribution in the skin of rat, 2 min after administration", "format": "ADME, organism-based, Zone of skin", "details": "in vivo", "outline": "as §1"}, "[21]": {"tested_on": "Rattus norvegicus", "experiment": "Biodistribution in the kidneys of rat, 2 min after administration", "format": "ADME, organism-based, Kidney", "details": "in vivo", "outline": "as §1"}, "[22]": {"tested_on": "Rattus norvegicus", "experiment": "Biodistribution in the spleen of rat, 2 min after administration", "format": "ADME, organism-based", "details": "in vivo", "outline": "as §1"}},
  "note": "Values joined by “and” are separate entries in the source; they are usually repeats but may differ in a detail not shown here. Equal entries are not always repeated.",
  "data": [
    {"substance": "(Syn-isomer) 99mTc-2,3-bis(2-thioacetamido)propanate", "values": [
      {"measurement": "Biodistribution", "setting": "[1]", "result": 0.43, "unit": "%"},
      {"measurement": "Biodistribution", "setting": "[2]", "result": 1.85, "unit": "%"},
      {"measurement": "Biodistribution", "setting": "[3]", "result": "5.37% and 2.46%"},
      {"measurement": "Biodistribution", "setting": "[4]", "result": 8.43, "unit": "%"},
      {"measurement": "Biodistribution", "setting": "[5]", "result": 2.04, "unit": "%"},
      {"measurement": "Biodistribution", "setting": "[6]", "result": 3.38, "unit": "%"},
      {"measurement": "Biodistribution", "setting": "[7]", "result": 18.1, "unit": "%"},
      {"measurement": "Biodistribution", "setting": "[8]", "result": 0.79, "unit": "%"},
      {"measurement": "Biodistribution", "setting": "[9]", "result": 0.22, "unit": "%"},
      {"measurement": "Biodistribution", "setting": "[10]", "result": 15.7, "unit": "%"},
      {"measurement": "Biodistribution", "setting": "[11]", "result": 18.6, "unit": "%"},
      {"measurement": "Biodistribution", "setting": "[12]", "result": "9.18% and 2.77%"},
      {"measurement": "Biodistribution", "setting": "[13]", "result": 0.07, "unit": "%"},
      {"measurement": "Biodistribution", "setting": "[14]", "result": 1.08, "unit": "%"},
      {"measurement": "Biodistribution", "setting": "[15]", "result": 5.33, "unit": "%"},
      {"measurement": "Biodistribution", "setting": "[16]", "result": 5.82, "unit": "%"},
      {"measurement": "Biodistribution", "setting": "[17]", "result": 2.22, "unit": "%"},
      {"measurement": "Biodistribution", "setting": "[18]", "result": 4.51, "unit": "%"},
      {"measurement": "Biodistribution", "setting": "[19]", "result": 2.46, "unit": "%"},
      {"measurement": "Biodistribution", "setting": "[20]", "result": 9.18, "unit": "%"},
      {"measurement": "Biodistribution", "setting": "[21]", "result": 7.8, "unit": "%"},
      {"measurement": "Biodistribution", "setting": "[22]", "result": 0.7, "unit": "%"}
    ]}
  ]
}
